ChEMBL document CHEMBL1148197, “Three new manzamine alkaloids from a common Indonesian sponge and their activity against infectious and tropical parasitic diseases” (J Nat Prod, 2004)
≈ marks a conversion by molar mass, not a printed value. Calls of active or inactive are those of the source. The rule behind the calls is not given here.

Tests used:
Vero [1] = experiment: Cytotoxicity against african green monkey Vero cells at 4.7 ug/mL; assay type: cell-based; conditions: chlorocebus sabaeus
Staphylococcus aureus [2] = experiment: Antimicrobial activity against Staphylococcus aureus; assay type: functional, organism-based
Staphylococcus aureus [3] = experiment: Antibacterial activity against methicillin-resistant Staphylococcus aureus; assay type: functional, organism-based
Cryptococcus neoformans = experiment: […] activity against Cryptococcus neoformans; assay type: functional, organism-based
[4] = tested on: Mycobacterium intracellulare; experiment: Antibacterial activity against Mycobacterium intracellular; assay type: functional, organism-based
[5] = tested on: Human immunodeficiency virus 1; experiment: Antiviral activity against HIV1 infected in human PBMCs; assay type: functional, organism-based
[6] = tested on: Mycobacterium tuberculosis; experiment: Antitubercular activity against Mycobacterium tuberculosis H37Rv; assay type: functional
Plasmodium falciparum [7] = experiment: Antimalarial activity against Plasmodium falciparum D6; assay type: functional, organism-based
Plasmodium falciparum [8] = experiment: Antimalarial activity against chloroquine-resistant Plasmodium falciparum W2; assay type: functional, organism-based
Leishmania donovani [9] = experiment: Antileishmanial activity against Leishmania donovani; assay type: functional, organism-based
Vero [10] = experiment: Cytotoxicity against african green monkey Vero cells; assay type: cell-based; conditions: chlorocebus sabaeus
Outline: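 Vero (African green monkey kidney) cell cytotoxicity, reported in µg/mL. Compounds without cytotoxicity were scored at a tested concentration of 4.7 µg/mL.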

Plasmodium falciparum [11] = experiment: Antimalarial activity against Plasmodium falciparum D6 at 5 ug/mL; assay type: functional, organism-based
Plasmodium falciparum [12] = experiment: Antimalarial activity against chloroquine-resistant Plasmodium falciparum W2 at 5 ug/mL; assay type: functional, organism-based
Leishmania donovani [13] = experiment: Antileishmanial activity against Leishmania donovani at 5 ug/mL; assay type: functional, organism-based

Row | SMILES | Activity (Vero [1]) | Activity (Staphylococcus aureus [2]) | Activity (Staphylococcus aureus [3]) | Activity (Cryptococcus neoformans) | MIC [6] [µg/mL] | IC90 (Leishmania donovani [9]) [µg/mL] | IC50 [4] [µg/mL] | EC50 [5] [µM] | also measured
1 | [O-][N+]1=C(C2=C[C@@]3(O)CC/C=C\CCCCN4CC[C@@H]2[C@]2(CC5/C=C\CCCCN5[C@H]23)C4)c2[nH]c3ccccc3c2CC1 (stereo partly specified) | Non-toxic | inactive | inactive | inactive |  |  |  |  | Activity [4]: inactive; Activity [5]: inactive
2 | [O-][n+]1ccc2c([nH]c3ccccc32)c1C1=C[C@@]2(O)CC/C=C\CCCCN3CC[C@@H]1[C@]1(C[C@@H]4/C=C\CCCCN4[C@H]12)C3 |  |  |  |  | 3.9 (≈ 6.91 µM) | 3.8 (≈ 6.73 µM) | 0.2 (≈ 0.354 µM) |  | IC50 (Plasmodium falciparum [7]): 0.011 µg/mL (≈ 0.0195 µM); IC50 (Plasmodium falciparum [8]): 0.013 µg/mL (≈ 0.023 µM); IC50 (Leishmania donovani [9]): 1.1 µg/mL (≈ 1.95 µM); Activity (Vero [10]): 4.2 µg/mL; IC50 (Staphylococcus aureus [2]): 0.5 µg/mL (≈ 0.885 µM); IC50 (Staphylococcus aureus [3]): 0.4 µg/mL (≈ 0.708 µM); IC50 (Cryptococcus neoformans): 1 µg/mL (≈ 1.77 µM)
3 | O=C1CCCN2[C@@H]3[C@@]45CN6CCCC/C=C\CC[C@@]3(C=C(c3nccc7c3[nH]c3ccccc37)[C@@H]4CC6)O[C@]2(CC1)C5 | Non-toxic | inactive | inactive | inactive |  |  |  |  | IC50 (Plasmodium falciparum [7]): 1.6 µg/mL (≈ 2.84 µM); IC50 (Plasmodium falciparum [8]): 3.7 µg/mL (≈ 6.57 µM); Activity (Plasmodium falciparum [11]): inactive; Activity (Plasmodium falciparum [12]): inactive; Activity (Leishmania donovani [13]): inactive; Activity [4]: inactive
4 | O=C1CCCN2[C@@H](CC1)C[C@]13CN4CCCC/C=C\CC[C@](O)(C=C(c5nccc6c5[nH]c5ccc(O)cc56)[C@@H]1CC4)[C@H]23 |  |  |  |  |  |  |  |  | Activity (Vero [10]): 4.3 µg/mL
5 | Oc1cccc2c1[nH]c1c(C3=C[C@@]4(O)CC/C=C\CCCCN5CC[C@@H]3[C@]3(CC6/C=C\CCCCN6[C@H]34)C5)nccc12 (stereo partly specified) |  |  |  |  |  | 11 (≈ 19.5 µM) |  | 0.59 | Activity (Vero [10]): 1.1 µg/mL
6 | O[C@]12C=C(c3nccc4c3[nH]c3ccccc34)C3CCN(CCCC/C=C\CC1)C[C@@]31C[C@]34CC[C@H](CCCN3[C@H]12)O4 (stereo partly specified) [6-Deoxymanzamine X] |  |  |  |  | 1.8 (≈ 3.19 µM) |  | 6.25 (≈ 11.1 µM) |  | Activity (Vero [10]): 4.7 µg/mL; IC50 (Staphylococcus aureus [2]): 1.5 µg/mL (≈ 2.66 µM); IC50 (Staphylococcus aureus [3]): 1.5 µg/mL (≈ 2.66 µM); IC50 (Cryptococcus neoformans): 2 µg/mL (≈ 3.54 µM)
7 | C[C@@H]1[C@H](O)[C@@H](C)/C=C/C=C/C=C/C=C/C=C/C=C/C=C/[C@H](O[C@@H]2O[C@H](C)[C@@H](O)[C@H](N)[C@@H]2O)C[C@@H]2O[C@](O)(C[C@@H](O)C[C@@H](O)[C@H](O)CC[C@@H](O)C[C@@H](O)CC(=O)O[C@H]1C)C[C@H](O)[C@H]2C(=O)O [AMPHOTERICIN B] |  |  |  |  |  | 0.15 (≈ 0.162 µM) |  |  | 
8 | O=CC1=C[C@@]2(O)CC/C=C\CCCCN3CC[C@@H]1[C@]1(C[C@@H]4/C=C\CCCCN4[C@H]12)C3 [IRCINAL] | Non-toxic | inactive | inactive | inactive | 30.2 (≈ 73.6 µM) | 8.5 (≈ 20.7 µM) | 50 (≈ 122 µM) | 6.8 | IC50 (Leishmania donovani [9]): 4.6 µg/mL (≈ 11.2 µM); Activity (Plasmodium falciparum [11]): inactive; Activity (Plasmodium falciparum [12]): inactive
9 | OC1=C[C@@]2(O)CC/C=C\CCCCN3CC[C@@H]1[C@]1(C[C@@H]4/C=C\CCCCN4[C@H]12)C3 [IRCINOL A] | Non-toxic | inactive |  | inactive | 1.9 (≈ 4.77 µM) | 0.7 (≈ 1.76 µM) | 50 (≈ 125 µM) | 4.3 | IC50 (Plasmodium falciparum [7]): 2.4 µg/mL (≈ 6.02 µM); IC50 (Plasmodium falciparum [8]): 3.1 µg/mL (≈ 7.78 µM); IC50 (Staphylococcus aureus [3]): 30 µg/mL (≈ 75.3 µM)
10 | O[C@]12C=C(c3nccc4c3[nH]c3ccccc34)[C@@H]3CCN(CCCC/C=C\CC1)C[C@@]31C[C@@H]3/C=C\CCCCN3[C@H]12 [MANZAMINE A] |  |  |  |  |  | 1.8 (≈ 3.28 µM) |  | 4.2 | Activity (Vero [10]): 1.2 µg/mL
11 | O=C1CCCN2[C@@H](CC1)C[C@]13CN4CCCC/C=C\CC[C@](O)(C=C(c5nccc6c5[nH]c5ccccc56)C1CC4)[C@H]23 (stereo partly specified) [MANZAMINE E] | Non-toxic | inactive | inactive | inactive |  | 6.8 (≈ 12 µM) |  | 13.1 | 
12 | O=C1CCCN2[C@@H](CC1)C[C@]13CN4CCCC/C=C\CC[C@](O)(C=C(c5nccc6c5[nH]c5c(O)cccc56)C1CC4)[C@H]23 (stereo partly specified) [MANZAMINE F] | Non-toxic | inactive | inactive |  |  | 7 (≈ 12.1 µM) |  | 7.3 | 
13 | O[C@]12C=C(c3nccc4c3[nH]c3ccccc34)[C@@H]3CCN(CCCC/C=C\CC1)C[C@@]31CC/C=C\CCCCN[C@H]12 [MANZAMINE J] | Non-toxic | inactive | inactive | inactive | 1.7 (≈ 3.09 µM) | 45 (≈ 81.7 µM) | 15 (≈ 27.2 µM) |  | IC50 (Plasmodium falciparum [7]): 1.3 µg/mL (≈ 2.36 µM); IC50 (Plasmodium falciparum [8]): 0.75 µg/mL (≈ 1.36 µM); IC50 (Leishmania donovani [9]): 25 µg/mL (≈ 45.4 µM)
14 | Oc1ccc2[nH]c3c(C4=C[C@@]5(O)CC/C=C\CCCCN6CC[C@@H]4[C@@]4(C6)C[C@@]67CC[C@@H](CCCN6[C@H]45)O7)nccc3c2c1 [MANZAMINE X] | Non-toxic |  |  |  |  |  | 1.5 (≈ 2.58 µM) | 2.3 | IC50 (Staphylococcus aureus [2]): 1 µg/mL (≈ 1.72 µM); IC50 (Staphylococcus aureus [3]): 0.75 µg/mL (≈ 1.29 µM); IC50 (Cryptococcus neoformans): 3 µg/mL (≈ 5.17 µM)
15 | O[C@@H]1CCCN2CC[C@@H]1O[C@@]13CC[C@@H](OC[C@]45CN6CCCC/C=C\CC[C@](O)(C=C(c7nccc8c7[nH]c7ccccc78)[C@@H]4CC6)[C@H]25)[C@@H](O)CCN1[C@@H]1[C@]2(CN4CCCC/C=C\CC[C@]1(O)C=C(c1nccc5c1[nH]c1ccccc15)[C@@H]2CC4)C3 [NEO-KAULUAMINE] | Non-toxic | inactive | inactive |  | 2 (≈ 1.72 µM) | 8.2 (≈ 7.05 µM) | 3 (≈ 2.58 µM) | 2.3 | IC50 (Plasmodium falciparum [7]): 1.7 µg/mL (≈ 1.46 µM); IC50 (Plasmodium falciparum [8]): 2.8 µg/mL (≈ 2.41 µM); IC50 (Leishmania donovani [9]): 4.2 µg/mL (≈ 3.61 µM); IC50 (Cryptococcus neoformans): 3 µg/mL (≈ 2.58 µM)
16 | N=C(N)c1ccc(OCCCCCOc2ccc(C(=N)N)cc2)cc1 [PENTAMIDINE] |  |  |  |  |  | 10 (≈ 29.4 µM) |  |  | 
17 | CO[C@H]1/C=C/O[C@@]2(C)Oc3c(C)c(O)c4c(O)c(c(/C=N/N5CCN(C)CC5)c(O)c4c3C2=O)NC(=O)/C(C)=C\C=C\[C@H](C)[C@H](O)[C@@H](C)[C@@H](O)[C@@H](C)[C@H](OC(C)=O)[C@@H]1C [RIFAMPIN] |  |  |  |  | 0.5 (≈ 0.608 µM) |  |  |  | 
